Results of several laboratories.
Lines come from different studies, so protocols differ.
Target: Sodium-dependent serotonin transporter (SLC6A4, Homo sapiens, UniProt P31645)

The inhibition of CN(CCN1CCC(OC(=O)Nc2ccccc2-c2ccccc2)CC1)C(=O)c1ccc(CN2CCC(C(N)=O)CC2)cc1 is reported as -1% (ligand displacement; radioligand; 1 µM).
CC(C)N1CCC[C@H]1CNC(=O)c1cn(C2CCCC2)c(=O)c2c1c1ccccc1n2C gave an inhibition of 22% (ligand displacement; radioligand; 10 µM).
For COc1ccc(S(=O)(=O)N2CCCCC2)cc1C, the inhibition was < 30% (ligand displacement; radioligand; 10 µM).
Clc1ccc2c(C3CCN(CCc4c[nH]c5ccccc45)CC3)c[nH]c2c1 gave an inhibition of 99% (ligand displacement; radioligand; 10 µM).
CCc1ccccc1C(=O)Nc1n[nH]c2c(C)c(F)c(C3C(C#N)=C(C)N(C)C(C)=C3C#N)cc12 gave an inhibition of -6.24% (ligand displacement; 10 µM).
With COCc1c(-c2cc3cc(C)cc(OC)c3s2)c2c(N)ncnn2c1CN1CCNC(=O)C1 the inhibition was 3% (ligand displacement; radioligand; 10 µM).
c1ccc(C(NCCNC(c2ccccc2)c2ccccc2)c2ccccc2)cc1 has an inhibition of 29% (transporter uptake; inhibitor; 10 µM).
With C[C@H](NC(=O)Nc1cc2[nH]ncc2c(CO)n1)c1ccccn1 the inhibition was -0.787% (cell-free assay; 10 µM).
For C[C@H](C(=O)N[C@H]1COc2ccccc2[C@@H]1S(C)(=O)=O)c1ccc(F)cc1, the inhibition was 11% (transporter uptake; inhibitor; 10 µM).
With CCN(CC)CCCC[C@H](NC(=O)[C@H](CC(C)C)NC(=O)[C@H](C)NC(=O)[C@H](Cc1ccccc1)NC(=O)c1ccc(C(C)(C)C)cc1)C(=O)N[C@@H](CO)C(=O)OC the inhibition was 5% (ligand displacement; radioligand; 10 µM).
